Assay results published in ChEMBL document CHEMBL1817558, “Design, synthesis and antimicrobial activity of chiral 2-(substituted-hydroxyl)-3-(benzo[d]oxazol-5-yl)propanoic acid derivatives” (2011).
≈ marks a conversion by molar mass, not a printed value.

Legend:
Assay type in all cases: functional
Staphylococcus aureus [1] = test: Antibacterial activity against Staphylococcus aureus ATCC 10832 after 24 hrs by NCCLS M7-A6 broth dilution method; conditions: ATCC 10832, 24 h
How it was run: (§1)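 96-well microtitre broth dilution in Mueller-Hinton broth, inoculum 10^5 CFU/mL. Compounds dissolved in DMSO at 4 mg/mL, then twofold serial dilution giving final 200 down to 0.39 µg/mL. Incubated 24 h at 37 °C. Cultures streaked on plates to check clarity; MIC taken as lowest concentration leaving the well clear. DMSO-only solvent control run at matching dilutions.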

Escherichia coli = test: Antibacterial activity against Escherichia coli ATCC 11303 after 24 hrs by NCCLS M7-A6 broth dilution method; conditions: ATCC 11303, 24 h
How it was run: (§2)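 Broth microdilution MIC per NCCLS. The 4 mg/mL DMSO stock was diluted in Mueller-Hinton broth with inoculum at 10^5 CFU/mL. Twofold serial dilutions gave final concentrations of 200 to 0.39 µg/mL. Incubation was 24 h at 37 °C, and cultures were streaked on plates to check clarity. MIC was the lowest concentration giving a clear well. Controls were medium-only and DMSO-only inoculated broth.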

Bacillus subtilis = test: Antibacterial activity against Bacillus subtilis ATCC 33712 after 24 hrs by NCCLS M7-A6 broth dilution method; conditions: ATCC 33712, 24 h; how it was run: as §2
Staphylococcus aureus [2] = test: Antibacterial activity against methicillin-resistant Staphylococcus aureus ATCC 700699 after 24 hrs by NCCLS M7-A6 broth dilution method; conditions: ATCC 700699, 24 h; how it was run: as §1
Candida albicans = test: microbe, parasite or virus in culture; conditions: ATCC 10231, 24 h

| SMILES | MIC (Staphylococcus aureus [1]) | MIC (Escherichia coli) | MIC (Bacillus subtilis) | MIC (Staphylococcus aureus [2]) | MIC (Candida albicans) |
| --- | --- | --- | --- | --- | --- |
| CC1=C(C(=O)O)N2C(=O)[C@@H](NC(=O)[C@H](N)C3=CCC=CC3)[C@H]2SC1 [CEPHRADINE] | 25 µg/mL (≈ 71.5 µM) | 25 µg/mL (≈ 71.5 µM) | 50 µg/mL (≈ 143 µM) | 50 µg/mL (≈ 143 µM) |  |
| Cc1oc(-c2ccccc2)nc1CCCc1nc2cc(C[C@@H](Oc3ccc(-c4ccccc4)cc3)C(=O)O)ccc2o1 | 12.5 µg/mL (≈ 22.4 µM) | 12.5 µg/mL (≈ 22.4 µM) | 6.25 µg/mL (≈ 11.2 µM) | 6.25 µg/mL (≈ 11.2 µM) | > 200 µg/mL |
| Cc1oc(-c2ccccc2)nc1CCCc1nc2cc(C[C@H](Oc3ccc(C(C)(C)C)cc3)C(=O)O)ccc2o1 | 1.56 µg/mL (≈ 2.9 µM) | 3.12 µg/mL (≈ 5.79 µM) | 3.12 µg/mL (≈ 5.79 µM) | 1.56 µg/mL (≈ 2.9 µM) | > 200 µg/mL |
| Cc1oc(-c2ccccc2)nc1CCCc1nc2cc(C[C@H](Oc3cccc(I)c3)C(=O)O)ccc2o1 | 3.12 µg/mL (≈ 5.13 µM) | 25 µg/mL (≈ 41.1 µM) | 12.5 µg/mL (≈ 20.5 µM) | 1.56 µg/mL (≈ 2.56 µM) | > 200 µg/mL |
| CC1(C)S[C@@H]2[C@H](NC(=O)Cc3ccccc3)C(=O)N2[C@H]1C(=O)[O-].[Na+] [PENICILLIN G SODIUM] | 3.12 µg/mL | 0.78 µg/mL | < 0.39 µg/mL | 3.12 µg/mL |  |
| Cc1oc(-c2ccccc2)nc1CCCc1nc2cc(C[C@H](Oc3ccc(F)cc3)C(=O)O)ccc2o1 | 12.5 µg/mL (≈ 25 µM) | 50 µg/mL (≈ 99.9 µM) | 25 µg/mL (≈ 49.9 µM) | 12.5 µg/mL (≈ 25 µM) | > 200 µg/mL |
| Cc1oc(-c2ccccc2)nc1CCCc1nc2cc(C[C@@H](Oc3ccc(C(F)(F)F)cc3)C(=O)O)ccc2o1 | 12.5 µg/mL (≈ 22.7 µM) | 25 µg/mL (≈ 45.4 µM) | 12.5 µg/mL (≈ 22.7 µM) | 6.25 µg/mL (≈ 11.4 µM) | > 200 µg/mL |
| Cc1oc(-c2ccccc2)nc1CCCc1nc2cc(C[C@H](Oc3ccc(I)cc3)C(=O)O)ccc2o1 | 1.56 µg/mL (≈ 2.56 µM) | 12.5 µg/mL (≈ 20.5 µM) | 6.25 µg/mL (≈ 10.3 µM) | 1.56 µg/mL (≈ 2.56 µM) | > 200 µg/mL |
| Cc1oc(-c2ccccc2)nc1CCCc1nc2cc(C[C@H](Oc3cccnc3)C(=O)O)ccc2o1 | 200 µg/mL (≈ 414 µM) | > 200 µg/mL | > 200 µg/mL | 200 µg/mL (≈ 414 µM) | > 200 µg/mL |
| Cc1oc(-c2ccccc2)nc1CCCc1nc2cc(C[C@H](Oc3cccc(F)c3)C(=O)O)ccc2o1 | 12.5 µg/mL (≈ 25 µM) | 50 µg/mL (≈ 99.9 µM) | 25 µg/mL (≈ 49.9 µM) | 12.5 µg/mL (≈ 25 µM) | > 200 µg/mL |
| Cc1oc(-c2ccccc2)nc1CCCc1nc2cc(C[C@H](Oc3ccc(C#N)cc3)C(=O)O)ccc2o1 | 50 µg/mL (≈ 98.5 µM) | 200 µg/mL (≈ 394 µM) | 50 µg/mL (≈ 98.5 µM) | 50 µg/mL (≈ 98.5 µM) | > 200 µg/mL |
| Cc1oc(-c2ccccc2)nc1CCCc1nc2cc(C[C@@H](Oc3ccc(OCc4ccccc4)cc3)C(=O)O)ccc2o1 | 25 µg/mL (≈ 42.5 µM) | 25 µg/mL (≈ 42.5 µM) | 12.5 µg/mL (≈ 21.2 µM) | 25 µg/mL (≈ 42.5 µM) | > 200 µg/mL |
| CC(=O)c1ccc(O[C@@H](Cc2ccc3oc(CCCc4nc(-c5ccccc5)oc4C)nc3c2)C(=O)O)cc1 | 100 µg/mL (≈ 191 µM) | > 200 µg/mL | > 200 µg/mL | 100 µg/mL (≈ 191 µM) | > 200 µg/mL |
| Cc1oc(-c2ccccc2)nc1CCCc1nc2cc(C[C@H](Oc3ccc(Cl)cc3)C(=O)O)ccc2o1 | 6.25 µg/mL (≈ 12.1 µM) | 25 µg/mL (≈ 48.4 µM) | 12.5 µg/mL (≈ 24.2 µM) | 6.25 µg/mL (≈ 12.1 µM) | > 200 µg/mL |
| Cc1oc(-c2ccccc2)nc1CCCc1nc2cc(C[C@H](Oc3ccccc3Br)C(=O)O)ccc2o1 | 25 µg/mL (≈ 44.5 µM) | 50 µg/mL (≈ 89.1 µM) | 50 µg/mL (≈ 89.1 µM) | 25 µg/mL (≈ 44.5 µM) | > 200 µg/mL |
| Cc1oc(-c2ccccc2)nc1CCCc1nc2cc(C[C@H](OC(C)C)C(=O)O)ccc2o1 | 50 µg/mL (≈ 111 µM) | 200 µg/mL (≈ 446 µM) | 50 µg/mL (≈ 111 µM) | 50 µg/mL (≈ 111 µM) | > 200 µg/mL |
| Cc1oc(-c2ccccc2)nc1CCCc1nc2cc(C[C@H](Oc3ccc(OCc4ccccc4)cc3)C(=O)O)ccc2o1 | 1.56 µg/mL (≈ 2.65 µM) | 6.25 µg/mL (≈ 10.6 µM) | 1.56 µg/mL (≈ 2.65 µM) | 1.56 µg/mL (≈ 2.65 µM) | > 200 µg/mL |

| SMILES | MIC (Staphylococcus aureus [1]) | MIC (Escherichia coli) | MIC (Bacillus subtilis) | MIC (Staphylococcus aureus [2]) | MIC (Candida albicans) |
| --- | --- | --- | --- | --- | --- |
| COc1ccc(O[C@@H](Cc2ccc3oc(CCCc4nc(-c5ccccc5)oc4C)nc3c2)C(=O)O)cc1 | 25 µg/mL (≈ 48.8 µM) | 100 µg/mL (≈ 195 µM) | 50 µg/mL (≈ 97.5 µM) | 25 µg/mL (≈ 48.8 µM) | > 200 µg/mL |
| CC(=O)N1CCN(c2ccc(OCC3COC(Cn4ccnc4)(c4ccc(Cl)cc4Cl)O3)cc2)CC1 (stereo not drawn) [KETOCONAZOLE] |  |  |  |  | < 0.39 µg/mL |
| Clc1ccc(COC(Cn2ccnc2)c2ccc(Cl)cc2Cl)c(Cl)c1.O=[N+]([O-])O (stereo not drawn) [MICONAZOLE NITRATE] |  |  |  |  | 1.56 µg/mL |
| CC(C)(O/N=C(\C(=O)N[C@@H]1C(=O)N2C(C(=O)[O-])=C(C[n+]3ccccc3)CS[C@H]12)c1csc(N)n1)C(=O)O [CEFTAZIDIME] | 0.78 µg/mL (≈ 1.43 µM) | 200 µg/mL (≈ 366 µM) | 6.25 µg/mL (≈ 11.4 µM) | 12.5 µg/mL (≈ 22.9 µM) |  |
| Cc1oc(-c2ccccc2)nc1CCCc1nc2cc(C[C@H](Oc3cccc4ncccc34)C(=O)O)ccc2o1 | 25 µg/mL (≈ 46.9 µM) | 200 µg/mL (≈ 375 µM) | 50 µg/mL (≈ 93.7 µM) | 25 µg/mL (≈ 46.9 µM) | > 200 µg/mL |
| Cc1ccc(O[C@@H](Cc2ccc3oc(CCCc4nc(-c5ccccc5)oc4C)nc3c2)C(=O)O)cc1 | 25 µg/mL (≈ 50.3 µM) | 50 µg/mL (≈ 101 µM) | 50 µg/mL (≈ 101 µM) | 12.5 µg/mL (≈ 25.2 µM) | > 200 µg/mL |
| CO[C@@H](Cc1ccc2oc(CCCc3nc(-c4ccccc4)oc3C)nc2c1)C(=O)O | 200 µg/mL (≈ 476 µM) | > 200 µg/mL | 200 µg/mL (≈ 476 µM) | 100 µg/mL (≈ 238 µM) | > 200 µg/mL |
| Cc1oc(-c2ccccc2)nc1CCCc1nc2cc(C[C@H](Oc3ccc(C(F)(F)F)cc3)C(=O)O)ccc2o1 | 1.56 µg/mL (≈ 2.83 µM) | 12.5 µg/mL (≈ 22.7 µM) | 6.25 µg/mL (≈ 11.4 µM) | 1.56 µg/mL (≈ 2.83 µM) | > 200 µg/mL |
| Cc1oc(-c2ccccc2)nc1CCCc1nc2cc(C[C@H](Oc3ccc(Br)cc3)C(=O)O)ccc2o1 | 3.12 µg/mL (≈ 5.56 µM) | 12.5 µg/mL (≈ 22.3 µM) | 6.25 µg/mL (≈ 11.1 µM) | 3.12 µg/mL (≈ 5.56 µM) | > 200 µg/mL |
| COC(=O)[C@H](Cc1ccc2oc(CCCc3nc(-c4ccccc4)oc3C)nc2c1)Oc1ccc(-c2ccccc2)cc1 | > 200 µg/mL | > 200 µg/mL | > 200 µg/mL | > 200 µg/mL | > 200 µg/mL |
| Cc1oc(-c2ccccc2)nc1CCCc1nc2cc(C[C@H](Oc3ccc(Cl)cc3Cl)C(=O)O)ccc2o1 | 3.12 µg/mL (≈ 5.66 µM) | 6.25 µg/mL (≈ 11.3 µM) | 3.12 µg/mL (≈ 5.66 µM) | 1.56 µg/mL (≈ 2.83 µM) | > 200 µg/mL |
| Cc1oc(-c2ccccc2)nc1CCCc1nc2cc(C[C@H](Oc3ccccc3)C(=O)O)ccc2o1 | 25 µg/mL (≈ 51.8 µM) | 100 µg/mL (≈ 207 µM) | 25 µg/mL (≈ 51.8 µM) | 25 µg/mL (≈ 51.8 µM) | > 200 µg/mL |
| CO/N=C(\C(=O)N[C@@H]1C(=O)N2C(C(=O)O)=C(COC(C)=O)CS[C@H]12)c1csc(N)n1 [CEFOTAXIME] | 3.12 µg/mL (≈ 6.85 µM) | 200 µg/mL (≈ 439 µM) | 0.78 µg/mL (≈ 1.71 µM) | 3.12 µg/mL (≈ 6.85 µM) |  |
| Cc1oc(-c2ccccc2)nc1CCCc1nc2cc(C[C@@H](Oc3ccc(C(C)(C)C)cc3)C(=O)O)ccc2o1 | 12.5 µg/mL (≈ 23.2 µM) | 25 µg/mL (≈ 46.4 µM) | 12.5 µg/mL (≈ 23.2 µM) | 12.5 µg/mL (≈ 23.2 µM) | > 200 µg/mL |
| Cc1oc(-c2ccccc2)nc1CCCc1nc2cc(C[C@H](Oc3cc(F)c(F)c(F)c3)C(=O)O)ccc2o1 | 12.5 µg/mL (≈ 23.3 µM) | 25 µg/mL (≈ 46.6 µM) | 6.25 µg/mL (≈ 11.6 µM) | 6.25 µg/mL (≈ 11.6 µM) | > 200 µg/mL |
| Cc1oc(-c2ccccc2)nc1CCCc1nc2cc(C[C@H](Oc3ccc(-c4ccccc4)cc3)C(=O)O)ccc2o1 | 1.56 µg/mL (≈ 2.79 µM) | 3.12 µg/mL (≈ 5.59 µM) | 3.12 µg/mL (≈ 5.59 µM) | 1.56 µg/mL (≈ 2.79 µM) | > 200 µg/mL |
